This is an account of results in ChEMBL document CHEMBL4041515, “Modulating hydrogen-bond basicity within the context of protein-ligand binding: A case study with thrombin inhibitors that reveals a dominating role for desolvation” (Eur J Med Chem, 2017).

Each structure is given as a SMILES string.

For this assay, the target named is Prothrombin (Homo sapiens, UniProt P00734). Nature of the assay: Inhibition of thrombin (unknown origin) using CH3SO2-D-Cha-Gly-Arg-pNA.AcOH as substrate measured every 20 sec for 30 mins in presence of NaCl by UV-Visible spectrophotometric method. An outline of the steps:
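Kinetic chromogenic assay at 25 ± 0.2 °C in 0.02 M Hepes, 0.154 M NaCl (Na⁺ for enzyme activation), final DMSO 6.5 %, pH 7.4 ± 0.05. Thrombin about 8-12 nM final, substrate 100 µM final, inhibitor 0.5-10× preliminary IC50. Enzyme added last to premixed substrate and inhibitor, A405 read. Rates gave dose-response IC50, then Ki via Cheng-Prusoff, and ΔG = RTlnKi.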
Regarding `N=C(N)c1ccc(CNC(=O)[C@@H]2CCCN2C(=O)CCc2ccccc2)cc1`, the Ki (usually the dissociation constant of the complex between target and ligand, obtained from inhibition or displacement) stood at 0.72 µM. The result for `CS(=O)(=O)N1CCC[C@H]1C(=O)NCc1ccc(C(=N)N)cc1` reads 68 µM. The result for `CCN1CCC[C@H]1C(=O)NCc1ccc(C(=N)N)cc1` reads 250 µM; that for `CC(C)(C)CC(=O)N1CCC[C@H]1C(=O)NCc1ccc(C(=N)N)cc1`, 4.2 µM; that for `CC(C)(C)OC(=O)N1CCC[C@H]1C(=O)NCc1ccc(C(=N)N)cc1`, 11.9 µM. For `N=C(N)c1ccc(CNC(=O)[C@@H]2CCCN2C(=O)C(F)F)cc1`, the Ki amounted to 17.9 µM. The same measure for `N=C(N)c1ccc(CNC(=O)[C@@H]2CCCN2C(=O)NCc2ccccc2)cc1`: 14.5 µM; for `N=C(N)c1ccc(CNC(=O)[C@@H]2CCCN2C(N)=O)cc1`: 59 µM; for `N=C(N)c1ccc(CNC(=O)[C@@H]2CCCN2C(=O)OCc2ccccc2)cc1`: 4 µM. The same measure for `N=C(N)c1ccc(CNC(=O)[C@@H]2CCCN2S(N)(=O)=O)cc1`: 163 µM; for `N=C(N)c1ccc(CNC(=O)[C@@H]2CCCN2C(=O)CF)cc1`: 44 µM. The same measure for `CC(=O)N1CCC[C@H]1C(=O)NCc1ccc(C(=N)N)cc1`: 68 µM; for `N=C(N)c1ccc(CNC(=O)[C@@H]2CCCN2C(=O)C(F)(F)F)cc1`: 13.5 µM; for `CC(C)(C)NC(=O)N1CCC[C@H]1C(=O)NCc1ccc(C(=N)N)cc1`: 36 µM. `N=C(N)c1ccc(CNC(=O)[C@@H]2CCCN2S(=O)(=O)C(F)(F)F)cc1`: the Ki is 7.1 µM.
